How the values were obtained:
[1] = target: T1, Protein-glutamine gamma-glutamyltransferase E (Homo sapiens) (UniProt Q08188); test: Inhibition of human transglutaminase 3 using ((benzyloxy)carbonyl)-L-glutaminyl-L-serine peptide substrate assessed as Kinh/Ki ratio by GDH coupled assay
T1 sequence (whole entry): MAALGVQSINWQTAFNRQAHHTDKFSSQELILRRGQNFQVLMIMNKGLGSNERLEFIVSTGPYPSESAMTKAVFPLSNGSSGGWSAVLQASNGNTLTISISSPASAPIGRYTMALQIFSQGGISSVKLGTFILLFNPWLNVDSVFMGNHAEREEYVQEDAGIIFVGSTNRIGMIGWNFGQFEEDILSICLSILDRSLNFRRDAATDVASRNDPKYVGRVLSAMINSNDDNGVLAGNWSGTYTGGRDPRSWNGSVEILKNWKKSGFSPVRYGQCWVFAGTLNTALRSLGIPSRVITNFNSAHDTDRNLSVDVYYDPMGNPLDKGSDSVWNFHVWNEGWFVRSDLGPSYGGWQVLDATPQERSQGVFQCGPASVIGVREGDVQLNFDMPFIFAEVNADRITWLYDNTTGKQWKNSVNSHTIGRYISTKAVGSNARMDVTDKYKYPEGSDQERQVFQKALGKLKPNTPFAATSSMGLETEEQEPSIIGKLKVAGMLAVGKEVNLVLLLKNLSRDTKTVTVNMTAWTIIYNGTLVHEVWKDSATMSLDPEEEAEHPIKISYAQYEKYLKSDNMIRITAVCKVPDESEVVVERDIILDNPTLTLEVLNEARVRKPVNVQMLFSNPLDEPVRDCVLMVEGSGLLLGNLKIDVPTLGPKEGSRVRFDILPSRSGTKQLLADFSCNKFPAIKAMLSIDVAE
Summary of the method: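 His-tagged human TG3 activated by cathepsin L (1 μg per 25 μg TG3, MES pH 6.0, 30 min), then quenched with 50 μM E64 for 10 min. Final TG3 ~0.43 μM in 200 mM MOPS pH 7.2, 5 mM CaCl2, 10 mM α-ketoglutarate, 300 μM NADH, 36 U/mL GDH. Z-Gln-Ser at 20/40 mM. Enzyme pre-equilibrated 30 min before inhibitors (typically 100/33.3/11.1/3.7 μM) were added. A340 curves fitted; kinh/Ki from irreversible model.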

[2] = target: T2, Protein-glutamine gamma-glutamyltransferase 2 (Mus musculus) (UniProt P21981); test: Inhibition of mouse transglutaminase 2 using ((benzyloxy)carbony l)-L-glutaminylglycine peptide substrate assessed as Kinh/Ki ratio by GDH coupled assay
T2 sequence (whole entry): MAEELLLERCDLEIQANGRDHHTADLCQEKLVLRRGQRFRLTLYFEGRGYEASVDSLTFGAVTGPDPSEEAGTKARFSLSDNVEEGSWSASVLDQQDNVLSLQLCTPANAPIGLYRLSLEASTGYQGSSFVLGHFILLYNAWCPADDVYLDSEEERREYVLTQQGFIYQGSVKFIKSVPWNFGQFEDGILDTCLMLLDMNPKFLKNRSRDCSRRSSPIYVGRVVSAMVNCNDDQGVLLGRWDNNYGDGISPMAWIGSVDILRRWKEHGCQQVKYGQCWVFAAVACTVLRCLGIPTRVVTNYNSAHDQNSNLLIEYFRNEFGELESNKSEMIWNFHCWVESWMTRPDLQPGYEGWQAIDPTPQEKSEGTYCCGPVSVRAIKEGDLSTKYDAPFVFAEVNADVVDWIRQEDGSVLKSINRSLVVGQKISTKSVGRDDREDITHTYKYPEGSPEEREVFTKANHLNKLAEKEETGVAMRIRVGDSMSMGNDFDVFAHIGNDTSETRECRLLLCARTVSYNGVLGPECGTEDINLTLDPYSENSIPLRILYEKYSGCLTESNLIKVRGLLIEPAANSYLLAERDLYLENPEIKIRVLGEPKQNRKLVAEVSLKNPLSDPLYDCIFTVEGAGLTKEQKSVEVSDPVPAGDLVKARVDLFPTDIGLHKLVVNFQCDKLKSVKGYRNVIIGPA
Summary of the method: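 Human TG2 (V224G variant) or codon-optimized murine TG2, E. coli-expressed, final ~0.34 and 0.22 μM respectively. Buffer: 200 mM MOPS pH 7.2, 5 mM CaCl2, 10 mM α-ketoglutarate, 300 μM NADH, 36 U/mL bovine GDH. Z-Gln-Gly at 10/20 mM. Inhibitors typically at 100/33.3/11.1/3.7 μM, 1% DMSO, added after ≥5 min pre-equilibration. A340 progress curves fitted to exponential decay; kinh/Ki from irreversible inhibition model.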

[3] = target: T3, Coagulation factor XIII A chain (Homo sapiens) (UniProt P00488); test: Inhibition of human factor 13a using QEQVSPLSLLK peptide substrate assessed as Kinh/Ki ratio by GDH coupled assay
T3 sequence (whole entry): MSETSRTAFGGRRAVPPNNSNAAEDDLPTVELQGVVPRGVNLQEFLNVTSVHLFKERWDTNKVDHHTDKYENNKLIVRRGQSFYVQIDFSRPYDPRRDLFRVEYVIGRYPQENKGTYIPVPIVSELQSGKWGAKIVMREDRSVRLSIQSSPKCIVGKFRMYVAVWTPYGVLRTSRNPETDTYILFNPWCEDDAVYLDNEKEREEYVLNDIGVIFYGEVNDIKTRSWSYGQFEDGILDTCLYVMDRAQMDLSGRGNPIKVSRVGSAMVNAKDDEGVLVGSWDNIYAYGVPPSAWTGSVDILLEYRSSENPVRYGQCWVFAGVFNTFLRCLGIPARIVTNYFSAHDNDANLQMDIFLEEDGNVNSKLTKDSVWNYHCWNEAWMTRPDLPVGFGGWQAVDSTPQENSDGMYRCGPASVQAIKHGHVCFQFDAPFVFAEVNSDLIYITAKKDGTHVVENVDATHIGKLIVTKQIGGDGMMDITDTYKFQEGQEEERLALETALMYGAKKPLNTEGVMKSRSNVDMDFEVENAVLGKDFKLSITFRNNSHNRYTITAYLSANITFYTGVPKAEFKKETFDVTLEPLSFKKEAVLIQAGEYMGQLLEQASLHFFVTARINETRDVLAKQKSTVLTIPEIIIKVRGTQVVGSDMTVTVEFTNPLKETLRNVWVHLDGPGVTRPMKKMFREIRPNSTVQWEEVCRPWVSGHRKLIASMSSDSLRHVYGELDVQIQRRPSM

| SMILES | Ratio [1] | Ratio [2] | Ratio [3] |
| --- | --- | --- | --- |
| O=C(N[C@@H]1C[C@@H](C(=O)NC[C@@H]2CC(Br)=NO2)N(C(=O)OCc2cnc3ccccc3c2)C1)c1ccc(O)cc1 | < 1 | 1.3 | 9.4 |
| O=C(N[C@@H]1C[C@@H](C(=O)NC[C@@H]2CC(Br)=NO2)N(C(=O)OCc2cnc3ccccc3c2)C1)c1cccnc1 | < 1 | 0.68 | 10.6 |
| O=C(NC[C@@H]1CC(Br)=NO1)[C@@H]1C[C@@H](O)CN1C(=O)OCc1cnc2ccccc2c1 | < 1 | 0.5 | 11.1 |
| O=C(NC[C@@H]1CC(Br)=NO1)[C@@H]1C[C@H](F)CN1C(=O)OCc1cnc2ccccc2c1 | < 1 | 0.43 | 7 |
| O=C(NC[C@@H]1CC(Br)=NO1)[C@@H]1CCCN1C(=O)OCc1cnc2ccccc2c1 | < 1 | 0.5 | 8.3 |

Second part, the molecule after the results:

| Ratio [1] | Ratio [2] | Ratio [3] | SMILES |
| --- | --- | --- | --- |
| < 1 | 1.5 | 25.4 | O=C(NC[C@@H]1CC(Br)=NO1)[C@@H]1C[C@@H](c2ccccc2)CN1C(=O)OCc1cnc2ccccc2c1 |
| < 1 | 0.5 | 15.5 | O=C(NC[C@@H]1CC(Br)=NO1)[C@@H]1C[C@@H](OCc2ccccc2)CN1C(=O)OCc1cnc2ccccc2c1 |
| < 1 | 1.4 | 38.7 | O=C(NC[C@@H]1CC(Br)=NO1)[C@@H]1C[C@@H](c2ccc(O)cc2)CN1C(=O)OCc1cnc2ccccc2c1 |

Source: ChEMBL document CHEMBL3351998, “Discovery of potent and specific dihydroisoxazole inhibitors of human transglutaminase 2” (J Med Chem, 2014)
